In ChEMBL document CHEMBL2321659, “Design, synthesis, and biological evaluation of indenoisoquinoline rexinoids with chemopreventive potential” (J Med Chem, 2013):
Calls of active or inactive are those of the source. The calls are words filed in the database; no cut-off is given here.

Columns and labels:
[1] = target: T1, Retinoic acid receptor RXR-alpha (Homo sapiens, UniProt P19793); experiment: Activation of human RXRalpha activity expressed in COS1 cells after 12 hrs by RXRE-luciferase reporter gene assay; type: cell-based, COS-1
T1 sequence (P19793 whole entry): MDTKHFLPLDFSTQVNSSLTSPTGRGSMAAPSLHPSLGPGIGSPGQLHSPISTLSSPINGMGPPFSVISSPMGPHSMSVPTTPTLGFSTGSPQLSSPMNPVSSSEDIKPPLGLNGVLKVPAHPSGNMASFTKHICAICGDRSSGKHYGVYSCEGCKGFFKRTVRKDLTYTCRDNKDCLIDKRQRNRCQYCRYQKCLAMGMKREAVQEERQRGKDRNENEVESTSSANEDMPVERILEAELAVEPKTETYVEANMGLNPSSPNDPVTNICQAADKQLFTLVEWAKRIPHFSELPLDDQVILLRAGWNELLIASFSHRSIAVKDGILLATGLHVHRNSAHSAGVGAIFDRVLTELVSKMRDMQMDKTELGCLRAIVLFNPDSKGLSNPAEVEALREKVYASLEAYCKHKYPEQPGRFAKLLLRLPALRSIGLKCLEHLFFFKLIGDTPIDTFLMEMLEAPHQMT

[2] = Cytotoxicity against African green monkey COS1 cells assessed as cell survival; type: cell-based; set-up: concentration or dose not given beside the values; conditions: chlorocebus aethiops, COS-1 cells; read-out: Activity
[3] = target: T2, Retinoic acid receptor RXR-alpha (Homo sapiens) (UniProt P19793); experiment: Activation of human RXRalpha activity expressed in COS1 cells assessed as induction ratio at 50 uM after 12 hrs by RXRE-luciferase reporter gene assay relative to untreated control; type: cell-based; conditions: COS-1
T2 sequence (whole entry): T1 sequence (P19793 whole entry)
How it was run: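 COS-1 cells transiently co-transfected per well with 100 ng RXRE-firefly luciferase reporter, 50 ng human RXRα expression vector and 3 ng Renilla luciferase vector using Lipofectamine 2000 for 24 h, then exposed to compound for a further 12 h. Dual-luciferase read-out. Induction ratio taken at 50 µM test concentration.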

HL-60 [4] = experiment: Cytotoxicity against human HL60 cells assessed as inhibition of cell proliferation after 96 hrs; type: functional, cell-based; conditions: HL-60, 96 h
HL-60 [5] = experiment: Cell cycle arrest in human HL60 cells assessed as accumulation at subG1 phase at 250 nM relative to control; type: functional
HL-60 [6] = experiment: Cell cycle arrest in human HL60 cells assessed as accumulation at subG1 phase at 13 nM relative to control; type: functional
[7] = target: T3, Vitamin D3 receptor (Homo sapiens) (UniProt P11473); experiment: Binding affinity to VDR (unknown origin) assessed as inhibition of curcumin binding after 30 mins by ultrafiltration LC-MS/MS analysis
T3 sequence (whole entry): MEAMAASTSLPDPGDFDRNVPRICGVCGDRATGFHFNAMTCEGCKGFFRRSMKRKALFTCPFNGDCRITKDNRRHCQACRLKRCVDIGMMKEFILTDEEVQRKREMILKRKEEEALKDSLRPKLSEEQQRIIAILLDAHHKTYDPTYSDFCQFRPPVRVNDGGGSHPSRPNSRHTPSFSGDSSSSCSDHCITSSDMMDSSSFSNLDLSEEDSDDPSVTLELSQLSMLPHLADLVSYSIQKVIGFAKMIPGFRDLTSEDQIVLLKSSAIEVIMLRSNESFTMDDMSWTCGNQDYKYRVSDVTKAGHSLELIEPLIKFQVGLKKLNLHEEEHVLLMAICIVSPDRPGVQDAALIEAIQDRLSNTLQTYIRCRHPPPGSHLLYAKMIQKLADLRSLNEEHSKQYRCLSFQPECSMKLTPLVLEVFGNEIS

[8] = target: T2, Retinoic acid receptor RXR-alpha (Homo sapiens); experiment: Binding affinity to RXRalpha (unknown origin) at 10 uM after 2 hrs by ultrafiltration LC-MS/MS analysis relative to control
How it was run: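 Purified RXRα (10 µM stock in 50 mM Tris-HCl pH 7.5, 50 mM KCl, 1 mM EDTA) incubated with ligand (final 10 µM, DMSO) for 2 h at room temperature. Then 10 kDa ultrafiltration at 4 °C, three ammonium acetate pH 7.5 washes, release with 90% methanol, UHPLC-MS/MS (SRM). Binding ratio is peak area versus denatured-RXRα (60–70 °C, 15 min) control.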

[9] = target: T3, Vitamin D3 receptor (Homo sapiens); experiment: Binding affinity to VDR (unknown origin) after 30 mins by ultrafiltration LC-MS/MS analysis relative to 6-(6-aminohexyl)-5H-indeno[1,2-c]isoquinoline-5,11(6H)-dione; set-up: Activity: concentration or dose not given beside the values
How it was run: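 Recombinant VDR incubated with ligand in 20 µL for 30 min at 37 °C in the dark with shaking. Then ultrafiltration at 4 °C and rinses with cold 50 mM ammonium acetate/0.1 mM NaCl pH 8.0. Bound ligand released with methanol containing genistein, dried under N2 and quantified by LC-MS. Controls were boiled hVDR or no protein.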

EC50 [1] [µM] | Ratio [3] | Activity [9] [%] | fold change (FC) [9] | SMILES | viability [2] [%] | further results
15.9 | 8.2 | – | – | NCCn1c2c(c3ccccc3c1=O)C(=O)c1ccccc1-2 | 30.7 | –
9.6 | > 1 | – | – | CN(C)CCCn1c2c(c3ccccc3c1=O)C(=O)c1ccccc1-2 | 52.5 | fold change (FC) [8]: 2.6
12.2 | 4.9 | 83.8 | 0.838 | NCCCCCn1c2c(c3ccccc3c1=O)C(=O)c1ccccc1-2 | 40.7 | –
11.3 | 9.9 | 35.3 | 0.353 | NCCCCn1c2c(c3ccccc3c1=O)C(=O)c1ccccc1-2 | 53.8 | –
16.4 | 6.7 | 100 | 1 | NCCCCCCn1c2c(c3ccccc3c1=O)C(=O)c1ccccc1-2 | 24.9 | –
8.66 | 11.4 | 42.7 | 0.427 | NCCCn1c2c(c3ccccc3c1=O)C(=O)c1ccccc1-2 | 50.8 | –
9.22 | > 1 | – | – | CNCCCn1c2c(c3ccccc3c1=O)C(=O)c1ccccc1-2 | 51.2 | fold change (FC) [8]: 7.6

Second part, the compound before the results:

SMILES | EC50 [1] [µM] | Ratio [3] | Activity [9] [%] | fold change (FC) [9] | viability [2] [%] | further results
NCCCn1c2c(c3ccc(NCC(=O)O)cc3c1=O)C(=O)c1ccccc1-2 | 8.4 | > 1 | – | – | 61.2 | –
NCCCn1c2c(c3ccc(N)cc3c1=O)C(=O)c1ccccc1-2 | 4.4 | – | – | – | 52.1 | IC50 (HL-60 [4]): 0.092 µM; Activity (HL-60 [5]): 28.7%; Activity (HL-60 [6]): 4.5%; inhibition [7]: inactive
CN(C)CCCn1c2c(c3ccc(C#N)cc3c1=O)C(=O)c1ccccc1-2 | > 20.7 | > 1 | – | – | 54.8 | –
COc1ccc2c(c1)C(=O)c1c-2n(CCCN)c(=O)c2ccccc12 | 4.84 | > 1 | – | – | 46.8 | –
CN(C)CCCn1c2c(c3ccc(N)cc3c1=O)C(=O)c1ccccc1-2 | 7 | > 1 | 21.4 | 0.214 | 53.7 | fold change (FC) [8]: 2.5
COC(=O)CC(=O)Nc1ccc2c3c(n(CCCN)c(=O)c2c1)-c1ccccc1C3=O | > 44.5 | > 1 | – | – | 85 | fold change (FC) [8]: 1.7
CN(C)CCCn1c2c(c3ccc(Br)cc3c1=O)C(=O)c1ccccc1-2 | 18.4 | > 1 | – | – | 48.5 | –
NCCCn1c2c(c3ccc(N)cc3c1=O)Cc1ccccc1-2 | 10 | > 1 | 15.1 | 0.151 | 49.3 | –
COC(=O)c1ccc2c3c(n(CCCN)c(=O)c2c1)-c1ccccc1C3=O | – | < 1 | – | – | 55 | –
CC(=O)Nc1ccc2c3c(n(CCCN)c(=O)c2c1)-c1ccccc1C3=O | > 34.7 | – | – | – | 69.2 | –
O=C(O)CCn1c2c(c3ccc(Br)cc3c1=O)C(=O)c1ccccc1-2 | – | < 1 | – | – | 98 | –
CCOC(=O)CNc1ccc2c3c(n(CCCN)c(=O)c2c1)-c1ccccc1C3=O | – | < 1 | 1.62 | 0.0162 | 22.2 | Activity [8]: inactive
COC(=O)/C=C/c1ccc2c3c(n(CCCN)c(=O)c2c1)-c1ccccc1C3=O | – | < 1 | – | – | 90.4 | –
COC(=O)c1ccc2c3c(n(CCCN(C)C)c(=O)c2c1)-c1ccccc1C3=O | 19.5 | > 1 | – | – | 21.7 | –
CNCCCn1c2c(c3ccc(Br)cc3c1=O)C(=O)c1ccccc1-2 | 10.7 | > 1 | – | – | 31.3 | –
